From ChEMBL document CHEMBL1125748, “Non-steroidal antiandrogens. Design of novel compounds based on an infrared study of the dominant conformation and hydrogen-bonding properties of a series of anilide antiandrogens” (J Med Chem, 1991)

Assays:
[1] = Partition coefficient (logP); format: physicochemical; conditions: octanol/water
[2] = biological target: T1, Androgen receptor (Rattus norvegicus) (UniProt P15207); experiment: Anti-androgenic activity in vivo on groups of five rats treated with seven daily oral doses of testosterone propionate at 200 ug/kg; format: functional, organism-based; conditions: in the assay text read “seven daily subcutaneous doses” for “seven daily oral doses”
T1 sequence (whole entry): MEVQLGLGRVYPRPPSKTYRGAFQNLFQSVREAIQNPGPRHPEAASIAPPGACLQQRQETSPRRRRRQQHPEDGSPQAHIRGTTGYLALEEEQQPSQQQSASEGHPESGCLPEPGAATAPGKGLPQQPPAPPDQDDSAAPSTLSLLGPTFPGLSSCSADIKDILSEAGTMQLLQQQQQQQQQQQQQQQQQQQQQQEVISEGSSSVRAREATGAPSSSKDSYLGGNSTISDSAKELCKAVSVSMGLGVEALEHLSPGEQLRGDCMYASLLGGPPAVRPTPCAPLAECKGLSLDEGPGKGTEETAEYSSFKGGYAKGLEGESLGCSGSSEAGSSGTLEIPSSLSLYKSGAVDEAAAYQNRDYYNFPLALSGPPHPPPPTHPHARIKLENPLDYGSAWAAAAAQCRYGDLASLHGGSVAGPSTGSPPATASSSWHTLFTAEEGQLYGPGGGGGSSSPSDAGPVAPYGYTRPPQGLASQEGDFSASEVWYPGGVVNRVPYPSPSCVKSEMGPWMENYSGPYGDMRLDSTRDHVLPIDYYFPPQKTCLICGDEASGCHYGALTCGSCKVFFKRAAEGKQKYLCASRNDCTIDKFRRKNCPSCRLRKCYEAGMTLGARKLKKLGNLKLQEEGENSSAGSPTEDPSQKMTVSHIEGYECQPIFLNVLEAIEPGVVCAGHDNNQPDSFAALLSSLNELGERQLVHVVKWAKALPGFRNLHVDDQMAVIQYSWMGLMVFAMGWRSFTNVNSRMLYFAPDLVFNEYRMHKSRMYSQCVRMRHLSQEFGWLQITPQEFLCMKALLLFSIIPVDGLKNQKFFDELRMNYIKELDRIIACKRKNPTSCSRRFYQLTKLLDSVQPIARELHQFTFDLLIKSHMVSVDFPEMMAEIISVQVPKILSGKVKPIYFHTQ
Method in brief: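 Male rats, five per group, castrated at 24 days of age, then given testosterone propionate 200 µg/kg subcutaneously daily for seven days. Antiandrogen was given orally, daily, over the same seven days. Rats were killed 24 h after the last dose and seminal vesicles weighed. Percent inhibition of testosterone-stimulated weight was taken against a running castrate control, and ED50 was read from the dose-response curve.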

[3] = biological target: T1, Androgen receptor (Rattus norvegicus); experiment: In vitro relative binding affinity for rat androgen receptor
[4] = biological target: T1, Androgen receptor (Rattus norvegicus); experiment: In vitro relative binding affinity for rat Androgen receptor
[5] = biological target: T1, Androgen receptor (Rattus norvegicus); experiment: Inhibition of anti-androgenic activity in vivo on groups of five rats treated with seven daily subcutaneous doses of testosterone propionate at 200 ug/kg

Structure (SMILES)	logP [1]	relative binding affinity (RBA) [3]	other results
CC(C)C(=O)Nc1ccc([N+](=O)[O-])c(C(F)(F)F)c1 [FLUTAMIDE]	3.35		
NC(=O)CC(O)(/C=C/c1ccc(Cl)c(Cl)c1)C(F)(F)F (configuration not stated)		0.5	ED50 [2]: 2.5 mg/kg
CC(O)(CF)C(=O)Nc1ccc([N+](=O)[O-])c(C(F)(F)F)c1 (configuration not stated)	3.5		relative binding affinity (RBA) [4]: 5.9
OC(/C=C/c1ccc(Cl)c(Cl)c1)(C(F)(F)F)C(F)(F)F		< 0.2	
CC(C(=O)Nc1ccc([N+](=O)[O-])c(C(F)(F)F)c1)C(F)(F)F (configuration not stated)	3.71		
CC(O)(C(=O)Nc1ccc([N+](=O)[O-])c(C(F)(F)F)c1)C(F)(F)F (configuration not stated)	3.21		
OC(/C=C/c1ccc(Cl)c(Cl)c1)(CCl)C(F)(F)F (configuration not stated)		1.8	ED50 [2]: 2 mg/kg
CC(=O)C(O)(/C=C/c1ccc(Cl)c(Cl)c1)C(F)(F)F (configuration not stated)		0.4	
CC(C)(O)C(=O)Nc1ccc([N+](=O)[O-])cc1	1.61		
N#CCC(O)(/C=C/c1ccc(Cl)c(Cl)c1)C(F)(F)F (configuration not stated)		3.6	ED50 [2]: 2.5 mg/kg
CC(C)(O)C(=O)Nc1ccc([N+](=O)[O-])c(C(F)(F)F)c1 [HYDROXYFLUTAMIDE]	2.7	2.1	
Cc1c(C(C)(O)C(F)(F)F)[nH]c2ccccc12 (configuration not stated)		6.7	inhibition [5]: 33%
CC(O)(/C=C/c1ccc(Cl)c(Cl)c1)C(F)(F)F (configuration not stated)			relative binding affinity (RBA) [4]: < 0.2
CC(C)(O)C(=O)Nc1ccc(Cl)cc1	2		
CC(O)(C(=O)Nc1ccc([N+](=O)[O-])c(C(F)(F)F)c1)C(F)F (configuration not stated)	3.76		
CN(C(=O)C(C)(C)O)c1ccc([N+](=O)[O-])c(C(F)(F)F)c1	3.06		
